Assay [1] in a line: Cytotoxicity against human HuCCa1 cells after 48 hrs by MTT assay. It is filed as functional, cell-based. The conditions noted are these: HuCC-A1, 48 h. In outline:
(§1)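 Adherent cells seeded at 10,000–20,000 per well and held 24 h at 37 °C in 5% CO2. Serial dilutions of compound were then added, with etoposide and/or doxorubicin as positive controls and DMSO as negative control. After 48 h of continuous exposure, survival was read by MTT. IC50 was the concentration giving 50% growth inhibition relative to the DMSO control.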

Assay [2] has as its system HepG2. The assay is described as follows: Cytotoxicity against human HepG2 cells after 48 hrs by MTT assay. It is filed as functional, cell-based. The following applies: HepG2, 48 h. In outline:
as §1

For assay [3], the system named is A549. Description: Cytotoxicity against human A549 cells after 48 hrs by MTT assay. Type of assay: functional, cell-based. The following applies: A549, 48 h. Put shortly:
as §1

Assay [4] concerns Vero. The assay is described as follows: Cytotoxicity against african green monkey Vero cells after 4 days by GFP detection method. The following applies: Chlorocebus sabaeus, 96 h. Type of assay: cell-based. Put shortly: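 Cells at 3.3 × 10^4 cells/mL were added to compounds prediluted in 0.5% DMSO. Plates were incubated 4 days at 37 °C in 5% CO2, and GFP fluorescence was read from the plate bottom.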

The nature of assay [5]: Cytotoxicity against human MOLT3 cells after 48 hrs by XTT assay. The conditions noted are these: MOLT-3, 48 h.
Assay [6] deals with HepG2. The assay is described as follows: Ratio of etoposide IC50 to compound IC50 for human HepG2 cells after 48 hrs by MTT assay. Type of assay: functional.
The subject of assay [7] is HepG2. Description: Ratio of doxorubicin IC50 to compound IC50 for human HepG2 cells after 48 hrs by MTT assay. It is filed as functional.

Bounds are passed on as bounds.

On to `COc1cc2c(cc1OC)CN(S(=O)(=O)c1ccc(-n3cc(COc4ccc(C=O)cc4)nn3)cc1)CC2`, for which the IC50 is 31.1 µM in assay [1]; 12.5 µM in assay [2]; 31.8 µM in assay [3]; over 50 µg/mL in assay [4]; 34.1 µM in assay [5].

As for `O=S(=O)(c1ccc(-n2cc(COc3ccccc3)nn2)cc1)N1CCc2ccccc2C1`, the IC50 in assay [1] was over 50 µg/mL; in assay [2], 6.5 µM; in assay [3], over 50 µg/mL; in assay [4], over 50 µg/mL; in assay [5] it was over 50 µg/mL.

Consider `O=Cc1ccc(OCc2cn(-c3ccc(S(=O)(=O)N4CCc5ccccc5C4)cc3)nn2)cc1`, for which the IC50 is over 50 µg/mL in assay [1]; 5.27 µM in assay [2]; 59.1 µM in assay [3]; over 50 µg/mL in assay [4]; over 50 µg/mL in assay [5].

Regarding `COc1cc2c(cc1OC)CN(S(=O)(=O)c1ccc(-n3cc(COc4ccc5ccccc5c4)nn3)cc1)CC2`, the IC50 in assay [1] is over 50 µg/mL; in assay [2], 1.26 µM; in assay [3], over 50 µg/mL; in assay [4], over 50 µg/mL; in assay [5], 36.4 µM.

Compound `Cc1c2ccncc2c(C)c2c1[nH]c1ccccc12` [ELLIPTECINE] came in with an IC50 in assay [4] of 1.94 µM.

Turning to `COc1cc2c(cc1OC)CN(S(=O)(=O)c1ccc(-n3cc(COc4ccccc4C(C)=O)nn3)cc1)CC2`, the IC50 in assay [1] is over 50 µg/mL; in assay [2] it was over 50 µg/mL; in assay [3], over 50 µg/mL; in assay [4] it was 37.2 µM; in assay [5] it was over 50 µg/mL.

`COc1cc([C@@H]2c3cc4c(cc3[C@@H](O[C@@H]3O[C@@H]5CO[C@@H](C)O[C@H]5[C@H](O)[C@H]3O)[C@H]3COC(=O)[C@H]23)OCO4)cc(OC)c1O` [ETOPOSIDE]: in assay [5], inhibition was half-maximal at 0.051 µM (IC50).

As to `COc1cc2c(cc1OC)CN(S(=O)(=O)c1ccc(-n3cc(COc4ccccc4C)nn3)cc1)CC2`, the IC50 in assay [1] was 39.7 µM; in assay [2] it was 1.48 µM; in assay [3], 27.2 µM; in assay [4], over 50 µg/mL; in assay [5], over 50 µg/mL.

Consider `Cc1ccc(OCc2cn(-c3ccc(S(=O)(=O)N4CCc5ccccc5C4)cc3)nn2)cc1`, for which the IC50 in assay [1], in assay [2], in assay [3], in assay [4] and in assay [5] was over 50 µg/mL in each case.

For `Cc1ccccc1OCc1cn(-c2ccc(S(=O)(=O)N3CCc4ccccc4C3)cc2)nn1`, the IC50 in assay [1] is over 50 µg/mL; in assay [2] it was over 50 µg/mL; in assay [3], 66.3 µM; in assay [4], over 50 µg/mL; in assay [5], over 50 µg/mL.

`COc1cccc2c1C(=O)c1c(O)c3c(c(O)c1C2=O)C[C@@](O)(C(=O)CO)C[C@@H]3O[C@H]1C[C@H](N)[C@H](O)[C@H](C)O1` [DOXORUBICIN] had an IC50 in assay [1] of 0.83 µM.

Regarding `COc1cc2c(cc1OC)CN(S(=O)(=O)c1ccc(-n3cc(CO)nn3)cc1)CC2`, the IC50 was 72 µM in assay [1]; 31.8 µM in assay [2]; 41 µM in assay [3]; over 50 µg/mL in assay [4]; over 50 µg/mL in assay [5].

Consider `O=S(=O)(c1ccc(-n2cc(COc3ccc4ccccc4c3)nn2)cc1)N1CCc2ccccc2C1`, for which the IC50 in assay [1] is over 50 µg/mL; in assay [2] it was 60.5 µM; in assay [3], over 50 µg/mL; in assay [4], over 50 µg/mL; in assay [5] it was over 50 µg/mL.

As for `O=c1cc(OCc2cn(-c3ccc(S(=O)(=O)N4CCc5ccccc5C4)cc3)nn2)c2ccccc2o1`, the IC50 in assay [1] was 24.8 µM; in assay [2], over 50 µg/mL; in assay [3], 25.3 µM; in assay [4] it was 28.6 µM; in assay [5], 80.8 µM.

For `COC(=O)c1ccccc1OCc1cn(-c2ccc(S(=O)(=O)N3CCc4cc(OC)c(OC)cc4C3)cc2)nn1`, the IC50 was determined as 4.79 µM in assay [1]; 3.37 µM in assay [2]; 8.43 µM in assay [3]; 2.82 µM in assay [4]; 11.7 µM in assay [5].

Consider `COc1cc2c(cc1OC)CN(S(=O)(=O)c1ccc(-n3cc(COc4ccc([N+](=O)[O-])cc4)nn3)cc1)CC2`, for which the IC50 in assay [1], in assay [2], in assay [3], in assay [4] and in assay [5] was over 50 µg/mL each time.

`COc1cc2c(cc1OC)CN(S(=O)(=O)c1ccc(-n3cc(COc4ccc(C)cc4)nn3)cc1)CC2`: the IC50 in assay [1] was over 50 µg/mL; in assay [2], 0.56 µM; in assay [3], over 50 µg/mL; in assay [4], over 50 µg/mL; in assay [5] it was over 50 µg/mL. For the same compound, the figures for the “Ratio IC50” value in assay [6] and in assay [7] were 53.9 and 1.4, respectively.

Take `COc1cc2c(cc1OC)CN(S(=O)(=O)c1ccc(-n3cc(COc4cc(C=O)ccc4OC)nn3)cc1)CC2`: the IC50 is 76.2 µM in assay [1]; 41.4 µM in assay [2]; 31.9 µM in assay [3]; over 50 µg/mL in assay [4]; 5.82 µM in assay [5].

In the case of `COC(=O)c1ccccc1OCc1cn(-c2ccc(S(=O)(=O)N3CCc4ccccc4C3)cc2)nn1`, the IC50 in assay [1] came out at 0.63 µM; in assay [2] it was 12.4 µM; in assay [3], 0.57 µM; in assay [4], 4.98 µM; in assay [5], 18.6 µM.

As for `COc1cc2c(cc1OC)CN(S(=O)(=O)c1ccc(-n3cc(COc4ccc(C=O)cc4OC)nn3)cc1)CC2`, the IC50 in assay [1] is 40 µM; in assay [2] it was over 50 µg/mL; in assay [3], over 50 µg/mL; in assay [4] it was over 50 µg/mL; in assay [5], 5.5 µM.

With `O=S(=O)(c1ccc(-n2cc(CO)nn2)cc1)N1CCc2ccccc2C1`, the IC50 in assay [1] was 51.4 µM; in assay [2] it was over 50 µg/mL; in assay [3] it was over 50 µg/mL; in assay [4], over 50 µg/mL; in assay [5], over 50 µg/mL.

For the compound `CC(=O)c1ccccc1OCc1cn(-c2ccc(S(=O)(=O)N3CCc4ccccc4C3)cc2)nn1`, the 50% inhibitory concentration (IC50) in assay [1] was 30.2 µM; in assay [2] it was 19.1 µM; in assay [3], 14.9 µM; in assay [4], over 50 µg/mL; in assay [5], 21.9 µM.

As to `COc1cc2c(cc1OC)CN(S(=O)(=O)c1ccc(-n3cc(COc4ccccc4)nn3)cc1)CC2`, the IC50 in assay [1] was over 50 µg/mL; in assay [2], 2.57 µM; in assay [3] it was over 50 µg/mL; in assay [4], over 50 µg/mL; in assay [5], over 50 µg/mL.

(Values after ChEMBL document CHEMBL3259540, “Design, synthesis and molecular docking studies of novel N-benzenesulfonyl-1,2,3,4-tetrahydroisoquinoline-based triazoles with potential anticancer activity” (Eur J Med Chem, 2014).)
